Shown are actives, neighbours in structure and some others; about 5.2% of the full set was active somewhere.
ALR inh = inhibitors of human sulfhydryl oxidase ALR; P55789; 3.8% of 290,000 active; inhibition, % (test concentration not listed); purified ALR, DTT oxidation, H2O2 HRP-luminol luminescence;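 active = mean replicate inhibition above about 79%, with every replicate also reaching it, limit read from the data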
Target sequence (P55789 whole entry, looked up): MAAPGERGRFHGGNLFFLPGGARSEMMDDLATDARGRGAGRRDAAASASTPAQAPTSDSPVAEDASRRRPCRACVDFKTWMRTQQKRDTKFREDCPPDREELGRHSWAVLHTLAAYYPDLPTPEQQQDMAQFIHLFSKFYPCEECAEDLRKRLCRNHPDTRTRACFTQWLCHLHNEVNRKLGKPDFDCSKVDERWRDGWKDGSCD
M18AAP inhibitor = blocks P. falciparum M18 aspartyl aminopeptidase; 1.2% of 290,000 active; inhibition, % at 7.35 µM; recombinant PfM18AAP, H-Glu-NHMec fluorogenic cleavage; AID 1822;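 active = inhibition above the campaign mean inhibition over all tested compounds plus 3 SD, cut at about 28% in these data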;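 note: 0% = plate median of test compound wells and 100% = 2 mM ZnCl2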
core dimer inh = blocks dimerization of HCV core protein. TR-FRET GST/Flag-core106 dimerization, 1536-well. inhibition, % at 5 µM. 0.33% of 300,000 active. AID 1899;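 active = inhibition above the mean of all tested compounds plus 3 SD, set per screening campaign, cut at about 45% in these data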
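Material: Tagged HCV core106 pair (GST and Flag) | Amount: GST-core106 13.5 nM, Flag-core106 17 nM | Medium: KF-containing HEPES buffer, pH 7.45, DTT, CHAPS, BSA | Reagent: Eu donor and XL665 acceptor anti-tag antibodies | Schedule: 4 h at 22.5 °C | Technique: Time-resolved FRET, ex 340 nm, em 617 and 671 nm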
EBNA-1 inh = blocks EBNA-1 binding to DNA | EBNA-1 DNA binding, fluorescence polarization | AID 1950 | 0.34% of 300,000 active | inhibition, % at 14.8 µM; in the data active = inhibition above about 28%
ZTA counter = blocks Epstein-Barr virus ZTA, an EBNA-1 counter-screen; ZTA-DNA binding, fluorescence polarization; inhibition, % at 11 µM; 0.15% of 320,000 active; AID 2234; in the data active = inhibition above about 33%
Target sequence (P03206 whole entry, looked up): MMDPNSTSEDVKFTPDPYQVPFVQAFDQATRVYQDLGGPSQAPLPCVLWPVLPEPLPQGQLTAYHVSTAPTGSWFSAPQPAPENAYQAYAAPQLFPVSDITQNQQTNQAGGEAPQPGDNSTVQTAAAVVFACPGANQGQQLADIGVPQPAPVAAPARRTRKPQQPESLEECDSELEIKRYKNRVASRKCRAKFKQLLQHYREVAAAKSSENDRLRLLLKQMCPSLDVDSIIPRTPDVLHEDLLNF
HCV NS3 hel inh = inhibitors of Hepatitis C virus NS3 helicase. 0.56% of 290,000 active. inhibition, % at 10.9 µM. NS3 helicase DNA unwinding, Cy5 molecular beacon fluorescence;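 active = inhibition above the mean of all tested compounds plus 3 SD, set per campaign, cut at about 35% in these data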;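 note: 0% = DMSO wells and 100% = thioflavine S control wells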
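Material: hepatitis C virus NS3 helicase domain fragment enzyme; measured by: Cy5 fluorescence, 0 and 60 min reads; control set: DMSO and thioflavine S; incubation: 60 min unwinding reaction at 25 °C after ATP addition; read-out basis: % inhibition from 60/0 min fluorescence ratio, DMSO 0%, thioflavine S 100%; repeats: singlicate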
An asterisk follows results filed as active.

How did O=C(CCn1c(=O)oc2ccccc21)N1CCN(c2ccc(F)cc2)CC1 do in these assays?
ALR inh: 97*; M18AAP inhibitor: -17; core dimer inh: -9; EBNA-1 inh: -10; ZTA counter: -5; HCV NS3 hel inh: -5

Results for Cc1ccc(C)c(C(=O)Cn2ncc(Cl)c(Cl)c2=O)c1 ?
ALR inh: 63; M18AAP inhibitor: -3; core dimer inh: -68; EBNA-1 inh: -3; ZTA counter: -10; HCV NS3 hel inh: 10

Results for COc1ccc(NC(=O)CSc2nccn2Cc2ccco2)cc1 ?
ALR inh: 99*; M18AAP inhibitor: 1; core dimer inh: -5; EBNA-1 inh: 8; ZTA counter: 2; HCV NS3 hel inh: 2

What do the screens show for `CCOc1ccc(NC(=O)CSc2nccn2Cc2ccco2)cc1`?
ALR inh: -13; M18AAP inhibitor: 4; core dimer inh: 13; EBNA-1 inh: 8; ZTA counter: 0; HCV NS3 hel inh: -3

How did CCn1c(SCC(=O)Nc2ccc(N(C)C)cc2)nnc1-c1cccc(C)c1 do in these assays?
ALR inh: 99*; M18AAP inhibitor: 12; core dimer inh: -10; EBNA-1 inh: 5; ZTA counter: 18; HCV NS3 hel inh: 11

Results for c1csc(-c2cc(N3CCCCC3)c3ccccc3n2)c1 ?
ALR inh: -4; M18AAP inhibitor: -1; core dimer inh: 6; EBNA-1 inh: -4; ZTA counter: 18; HCV NS3 hel inh: -1

What do the screens show for `Cc1csc(NC(=O)CSc2nccn2C)n1`?
ALR inh: 96*; M18AAP inhibitor: 1; core dimer inh: 4; EBNA-1 inh: 0; ZTA counter: -6; HCV NS3 hel inh: -7

Results for Cc1cc(OCC(=O)NNC(=S)NC(=O)c2ccc(Br)o2)ccc1Cl ?
ALR inh: 88*; M18AAP inhibitor: 1; HCV NS3 hel inh: 6

What do the screens show for `Cc1cc(-c2ccccc2)c2c(=O)n(-c3ccccc3)[nH]c2n1`?
ALR inh: 99*; M18AAP inhibitor: -2; core dimer inh: -25; EBNA-1 inh: -4; ZTA counter: 6; HCV NS3 hel inh: 2

How did O=S(=O)(NCC1CCCN(Cc2ccccc2O)C1)c1cccc2cccnc12 (stereo not drawn) do in these assays?
ALR inh: 13; M18AAP inhibitor: -7; core dimer inh: 7; EBNA-1 inh: -8; ZTA counter: -5; HCV NS3 hel inh: 3

Results for CCCN1CCN(C(=O)c2ccc(F)c(S(=O)(=O)N3CCOCC3)c2)CC1 ?
ALR inh: 0; ZTA counter: 2

What do the screens show for `C=CCNC(=S)NN(c1ccccc1)c1ccccc1`?
ALR inh: 63; M18AAP inhibitor: 7; core dimer inh: -2; EBNA-1 inh: 6; ZTA counter: 3; HCV NS3 hel inh: 8

Results for O=C(N/N=C/c1ccc([N+](=O)[O-])o1)c1cn(-c2ccccc2)nc1-c1ccc(Cl)cc1 ?
M18AAP inhibitor: 2; core dimer inh: 46*; EBNA-1 inh: 4; ZTA counter: -4; HCV NS3 hel inh: 8

What do the screens show for `O=C(CSc1nccn(-c2cccc(F)c2)c1=O)Nc1ccc(Cl)cc1F`?
ALR inh: 99*; M18AAP inhibitor: 25; core dimer inh: 10; EBNA-1 inh: 12; ZTA counter: 7; HCV NS3 hel inh: 6

Results for Cc1ccc(OCC(=O)N2CCCC(CO)(CCOc3ccccc3)C2)cc1 (stereo not drawn) ?
ALR inh: -7; M18AAP inhibitor: -10; core dimer inh: 1; EBNA-1 inh: 4; ZTA counter: -1; HCV NS3 hel inh: -9

How did O=c1/c(=C/c2ccc([N+](=O)[O-])cc2)sc2n1CCCN=2 do in these assays?
ALR inh: -3; M18AAP inhibitor: 28*; core dimer inh: 2; EBNA-1 inh: -9; ZTA counter: 4; HCV NS3 hel inh: -23

Results for Nc1ccccc1OCCOCCOc1ccccc1N ?
ALR inh: 98*; M18AAP inhibitor: 5; core dimer inh: -6; EBNA-1 inh: 3; ZTA counter: 1; HCV NS3 hel inh: 6

What do the screens show for `Nc1cc(=O)[nH]c(SCc2csc(-c3ccccc3)n2)n1`?
ALR inh: 99*; M18AAP inhibitor: -1; core dimer inh: 7; EBNA-1 inh: 5; ZTA counter: 4; HCV NS3 hel inh: -2

Results for Cc1ccc2nc3c(cc2c1)CN(Cc1ccco1)C(=NCC1CCCO1)S3 (stereo not drawn) ?
ALR inh: -6; M18AAP inhibitor: -8; core dimer inh: 10; EBNA-1 inh: -3; ZTA counter: -1; HCV NS3 hel inh: 7

Results for O=C(NCCc1cccnc1)C1CCC(=O)N(Cc2ccc(Cl)cc2)C1 (stereo not drawn) ?
M18AAP inhibitor: -3; HCV NS3 hel inh: 0

How did COC(=O)c1ccc(-c2nc3cc(N)ccc3o2)cc1 do in these assays?
ALR inh: 95*; M18AAP inhibitor: -9; core dimer inh: -1; EBNA-1 inh: -2; ZTA counter: 9; HCV NS3 hel inh: -5

How did COc1ccc(OC)c(NC(=O)CSc2nn3c(=O)c(C)nnc3s2)c1 do in these assays?
ALR inh: 86*; M18AAP inhibitor: 5; core dimer inh: -9; EBNA-1 inh: 1; ZTA counter: -3; HCV NS3 hel inh: -1

Results for O=C(Nc1ccc2[nH]c3c(c2c1)CCCC3)c1ccco1 ?
ALR inh: -23; M18AAP inhibitor: 6; core dimer inh: 47*; EBNA-1 inh: 0; ZTA counter: 13; HCV NS3 hel inh: 17

How did c1cc2c3c(cccc3c1)NC(c1ccc3c(c1)OCO3)N2 do in these assays?
ALR inh: -3; M18AAP inhibitor: 28; core dimer inh: -27; EBNA-1 inh: 3; ZTA counter: -5; HCV NS3 hel inh: 16

How did Cc1ccc([C@H]2C(C(=O)O)=CC[C@@H](c3ccc(C(C)C)cc3)N2S(=O)(=O)c2ccc(C)cc2)cc1 do in these assays?
ALR inh: 13

What do the screens show for `O=C1CSC(c2cccs2)N1c1ccccc1` (stereo not drawn)?
M18AAP inhibitor: -2; core dimer inh: -6; EBNA-1 inh: -2; ZTA counter: -8; HCV NS3 hel inh: -2

What do the screens show for `Cc1ccc(CSC2=NCCN2C(=O)c2ccc([N+](=O)[O-])cc2)cc1`?
ALR inh: -10; M18AAP inhibitor: 2; core dimer inh: 7; EBNA-1 inh: -6; ZTA counter: -14; HCV NS3 hel inh: -1

Results for COc1ccc(OC)c(/C=N/NC(=O)Cc2nc3ccccc3[nH]2)c1 ?
ALR inh: 3; M18AAP inhibitor: -6; core dimer inh: -1; EBNA-1 inh: 3; ZTA counter: 12; HCV NS3 hel inh: 12

How did Cc1ccc(Sc2nc(-c3ccccc3)nnc2C(F)(F)F)cc1 do in these assays?
ALR inh: 98*; M18AAP inhibitor: -8; core dimer inh: 0; EBNA-1 inh: -3; ZTA counter: -3; HCV NS3 hel inh: 4

Source: PubChem
